Data from ChEMBL document CHEMBL1153722, “Design, synthesis, and characterization of peptide-based rab geranylgeranyl transferase inhibitors” (J Med Chem, 2009).
Square brackets hold non-standard residues; d marks the D form. Peptide text beside a SMILES is read from it. * marks the point of attachment. NMeY = CN[C@@H](Cc1ccc(O)cc1)C(=O)O; Hydrocinnamoyl = O=C(CCc1ccccc1)*; NMeF = CN[C@@H](Cc1ccccc1)C(=O)O; Undecanoyl = CCCCCCCCCCC(=O)*; Morpholide = C1CN(*)CCO1; Cbz = O=C(OCc1ccccc1)*; NHNH2 = NN*

Species on record: Rattus norvegicus
Assay: Inhibition of rat recombinant Rab geranylgeranyltransferase at 100 uM in presence of canine Rab7 and rat REP1 NBD-FPP based continuous fluorimetric assay
Outline: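 Continuous fluorometric assay in 96/384-well format: 3 μM Rab7, 3 μM REP1, 9 μM NBD-FPP and 400 nM RabGGTase, with or without inhibitor. […] IC50 was calculated from three independent measurements.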

| inhibition [%] | Structure (SMILES) |
| --- | --- |
| -2 | COC(=O)[C@H](Cc1ccccc1)NC(=O)[C@H](Cc1ccccc1)NC(=O)[C@H](CC(C)C)NC(=O)/C=C/c1ccccc1 |
| 112 | CC(C)C[C@H](NC(=O)[C@H](COC(C)(C)C)NC(=O)[C@H](Cc1ccccc1)NC(=O)/C=C/c1ccc(F)cc1)C(=O)Nc1nccs1 |
| 118 | C[C@@H](O)[C@H](NC(=O)/C=C/c1ccccc1)C(=O)N[C@@H](Cc1ccccc1)C(=O)N[C@@H](CCC(N)=O)C(=O)NCCO |
| 88 | CC(C)C[C@H](NC(=O)c1coc(-c2ccccc2)n1)C(=O)NCC(=O)N[C@@H](Cc1c[nH]cn1)C(=O)Nc1ccc(F)cc1F |
| 94 | COC(=O)[C@H](CC(C)C)NC(=O)[C@H](CO)NC(=O)[C@H](Cc1ccccc1)NC(=O)c1ccc(-c2ccccc2)cc1 |
| 92 | COC(=O)[C@H](CCC(N)=O)NC(=O)[C@H](Cc1ccccc1)NC(=O)[C@@H](NC(=O)/C=C/c1ccccc1)[C@@H](C)O |
| 83 | C[C@@H](O)[C@H](NC(=O)/C=C/c1ccccc1)C(=O)N[C@@H](Cc1ccccc1)C(=O)N[C@@H](CCC(N)=O)C(=O)O |
| 93 | C[C@@H](O)[C@H](NC(=O)C(Br)C(Br)c1ccccc1)C(=O)N[C@@H](Cc1ccccc1)C(=O)N[C@@H](CCC(N)=O)C(=O)Nc1nccs1 (some centres undefined) |
| 94 | CC(C)C[C@H](NC(=O)[C@H](CO)NC(=O)[C@H](Cc1ccccc1)NC(=O)/C=C/c1ccc(F)cc1)C(=O)Nc1nccs1 |
| 110 | CC(C)C[C@H](NC(=O)[C@H](CO)NC(=O)[C@H](Cc1ccccc1)NC(=O)c1ccc(-c2ccccc2)cc1)C(N)=O |
| 100 | O=C(/C=C/c1ccc(F)cc1)N[C@@H](CO)C(=O)N[C@@H](Cc1ccccc1)C(=O)N[C@@H](CO)C(=O)NCc1ccccc1 |
| 80 | CON(C)C(=O)[C@H](CCC(N)=O)NC(=O)[C@H](Cc1ccccc1)NC(=O)[C@@H](NC(=O)/C=C/c1ccccc1)[C@@H](C)O |
| 87 | CCC(C)OC(=O)[C@H](CCC(N)=O)NC(=O)[C@H](Cc1ccccc1)NC(=O)[C@@H](NC(=O)/C=C/c1ccccc1)[C@@H](C)O (some centres undefined) |
| 104 | NNC(=O)[C@H](CCC(N)=O)NC(=O)[C@H](Cc1ccccc1)NC(=O)[C@H](CO)NC(=O)CCc1ccccc1 (Hydrocinnamoyl-Ser-Phe-Gln-NHNH2) |
| 71 | O=C(/C=C/c1ccccc1)N[C@@H](Cc1ccccc1)C(=O)N[C@@H](Cc1ccccc1)C(=O)N[C@@H](Cc1ccc(O)cc1)C(=O)NC1CCCCC1 |
| 87 | CC(C)C[C@H](NC(=O)[C@H](COC(C)(C)C)NC(=O)[C@H](Cc1ccccc1)NC(=O)c1ccc(-c2ccccc2)cc1)C(=O)OCCCl |
| 61 | CC#CCOC(=O)[C@H](Cc1ccccc1)NC(=O)[C@H](Cc1ccccc1)NC(=O)[C@H](CC(C)C)NC(=O)/C=C/c1ccccc1 |
| 94 | CON(C)C(=O)[C@H](CC(C)C)NC(=O)[C@H](COC(C)(C)C)NC(=O)[C@H](Cc1ccccc1)NC(=O)/C=C/c1ccc(F)cc1 |
| 95 | O=C(CCc1ccccc1)N[C@@H](CO)C(=O)N[C@@H](Cc1ccccc1)C(=O)N[C@@H](CO)C(=O)Nc1ccc(N2CCOCC2)cc1 |
| 84 | COC(=O)[C@H](CC(C)C)NC(=O)[C@H](COC(C)(C)C)NC(=O)[C@H](Cc1ccccc1)NC(=O)c1ccc(-c2ccccc2)cc1 |

The next lines start with the compound.

| Structure (SMILES) | inhibition [%] |
| --- | --- |
| O=C(CCc1ccc(F)cc1)N[C@@H](Cc1ccc(O)cc1)C(=O)NCC(=O)N[C@@H](Cc1ccc(O)cc1)C(=O)Nc1ccc(F)cc1 | 80 |
| O=C(CNC(=O)[C@H](Cc1ccc(O)cc1)NC(=O)c1ccc(F)cc1)N[C@@H](Cc1ccc(O)cc1)C(=O)NCc1ccccc1 | 60 |
| CCCCCCCCCCCCCCCC(=O)N[C@@H](Cc1ccc(O)cc1)C(=O)N[C@@H](Cc1ccc(O)cc1)C(=O)N[C@@H](Cc1ccc(O)cc1)C(=O)Nc1ccc(F)cc1F | 82 |
| CCCCCCCCCCOc1ccc(C(=O)N[C@@H](Cc2c[nH]cn2)C(=O)N[C@@H](Cc2c[nH]cn2)C(=O)N[C@@H](CO)C(=O)O)cc1 | 74 |
| CCCCCCCCCCCC(=O)N[C@@H](Cc1c[nH]cn1)C(=O)N[C@@H](Cc1c[nH]cn1)C(=O)N[C@@H](CO)C(=O)NCC(O)CO (some centres undefined) | 63 |
| O=C(N[C@@H](Cc1ccc(O)cc1)C(=O)N[C@@H](Cc1ccc(O)cc1)C(=O)N[C@@H](Cc1ccc(O)cc1)C(=O)NC1CCCCC1)c1ccc(F)cc1F | 88 |
| CCCCCCCCCCCCCCCCNC(=O)[C@H](Cc1ccc(O)cc1)NC(=O)CNC(=O)[C@H](Cc1ccc(O)cc1)NC(=O)c1ccc(F)cc1 | 89 |
| CC(=O)Nc1cc(C(=O)N2CCC[C@@H]2C(=O)N[C@@H](C(=O)N[C@@H](CCC(N)=O)C(=O)NN)C(C)C)ccc1[N+](=O)[O-] | 77 |
| CCCCCCCCCCCCCCCC(=O)N[C@@H](Cc1ccc(O)cc1)C(=O)N[C@@H](Cc1ccc(O)cc1)C(=O)N[C@@H](Cc1ccc(O)cc1)C(=O)Nc1nccs1 | 83 |
| O=C(CNC(=O)c1coc(-c2ccccc2)n1)N[C@@H](Cc1cn(C(c2ccccc2)(c2ccccc2)c2ccccc2)cn1)C(=O)N[C@@H](Cc1cn(C(c2ccccc2)(c2ccccc2)c2ccccc2)cn1)C(=O)O | 91 |
| COC(=O)[C@H](CO)NC(=O)[C@H](Cc1c[nH]cn1)NC(=O)[C@H](CCCCN)NC(=O)CCc1ccccc1 (Hydrocinnamoyl-Lys-His-Ser-OMe) | 86 |
| CCCCCCCCCCCOc1ccc(C(=O)N[C@@H](Cc2ccc(O)cc2)C(=O)N[C@@H](Cc2ccc(O)cc2)C(=O)N[C@@H](Cc2ccc(O)cc2)C(=O)OCCCl)cc1 | 107 |
| COC(=O)[C@H](CO)NC(=O)CNC(=O)[C@H](Cc1ccccc1)NC(=O)c1coc(-c2ccccc2)n1 | 115 |
| O=C(N[C@@H](Cc1ccc(O)cc1)C(=O)N[C@@H](Cc1ccc(O)cc1)C(=O)N[C@@H](Cc1ccc(O)cc1)C(=O)O)OCc1ccccc1 | 51 |
| CCCCCCCCCCC(=O)N[C@@H](Cc1ccc(O)cc1)C(=O)N[C@@H](Cc1c[nH]cn1)C(=O)N[C@@H](Cc1c[nH]cn1)C(=O)O (Undecanoyl-Tyr-His-His-OH) | 64 |
| CCCCCCCCCCCNC(=O)[C@H](Cc1ccc(O)cc1)NC(=O)CNC(=O)[C@H](Cc1ccc(O)cc1)NC(=O)CCc1ccc(F)cc1 | 88 |
| CCCCCCCCCCC(=O)N[C@@H](Cc1ccc(O)cc1)C(=O)N[C@@H](Cc1cnc[nH]1)C(=O)N[C@@H](Cc1ccc(O)cc1)C(=O)O (Undecanoyl-Tyr-His-Tyr-OH) | 90 |
| CCCCCc1ccc(CCC(=O)N[C@H](Cc2ccc(O)cc2)C(=O)N[C@@H](Cc2ccccc2)C(=O)N[C@@H](Cc2ccc(O)cc2)C(=O)O)cc1 | 2 |
| CC(C)(C)Oc1ccc(C[C@H](NC(=O)CNC(=O)[C@H](CCCCN)NC(=O)c2coc(-c3ccccc3)n2)C(=O)O)cc1 | 93 |
| CCCCCCCCCCC(=O)N[C@@H](Cc1c[nH]cn1)C(=O)N[C@@H](Cc1ccccc1)C(=O)N[C@@H](Cc1ccc(O)cc1)C(=O)Nc1ccccc1N | 34 |

| Structure (SMILES) | inhibition [%] |
| --- | --- |
| CC(=O)Nc1cc(C(=O)N2CCC[C@H]2C(=O)N[C@@H](C(=O)N[C@@H](CCC(=O)O)C(=O)Nc2ccc(F)c(Cl)c2)C(C)C)ccc1[N+](=O)[O-] | 109 |
| CCCCOC(=O)[C@H](Cc1ccc(O)cc1)NC(=O)CNC(=O)[C@H](Cc1ccc(O)cc1)NC(=O)CCc1ccc(F)cc1 | 47 |
| CC(C)C[C@H](NC(=O)[C@H](COC(C)(C)C)NC(=O)[C@H](Cc1ccccc1)NC(=O)CCc1ccccc1)C(=O)OCCCl | 109 |
| CN(C(=O)[C@H](Cc1cnc[nH]1)NC(=O)OCc1ccccc1)[C@@H](Cc1ccc(O)cc1)C(=O)N(C)[C@@H](Cc1ccccc1)C(=O)O (Cbz-His-[NMeY]-[NMeF]-OH) | 54 |
| CCCCCCCCCCCOc1ccc(C(=O)N[C@@H](Cc2ccc(O)cc2)C(=O)N[C@@H](Cc2ccc(O)cc2)C(=O)N[C@@H](Cc2ccc(O)cc2)C(=O)OC)cc1 | 102 |
| CC[C@H](C)[C@H](NC(=O)c1ccc(-c2ccccc2)cc1)C(=O)N[C@@H](C(=O)N[C@@H](CCC(N)=O)C(=O)OCCc1scnc1C)C(C)C | 86 |
| C[C@@H](O)[C@H](NC(=O)C(Br)C(Br)c1ccccc1)C(=O)N[C@@H](Cc1ccccc1)C(=O)N[C@@H](CCC(N)=O)C(=O)OCCCCO (some centres undefined) | 60 |
| CC(C)[C@H](NC(=O)c1coc(-c2ccccc2)n1)C(=O)NCC(=O)N[C@@H](Cc1ccc(O)cc1)C(=O)Nc1ccc(F)cc1F | 102 |
| CCCCCCCCCCCOc1ccc(C(=O)N[C@@H](Cc2c[nH]cn2)C(=O)N[C@@H](Cc2ccc(O)cc2)C(=O)N[C@@H](Cc2ccccc2)C(=O)OCCN)cc1 | 74 |
| O=C(CCc1ccc(F)cc1)N[C@@H](Cc1ccc(O)cc1)C(=O)NCC(=O)N[C@@H](Cc1ccc(O)cc1)C(=O)NCc1ccc(F)cc1F | 89 |
| C=CCOC(=O)[C@H](Cc1ccccc1)N(C)C(=O)[C@H](Cc1ccc(OC)cc1)N(C)C(=O)[C@@H](Cc1ccc(O)cc1)NC(=O)CCc1ccccc1 | 74 |
| CCCCCCCCCCCOc1ccc(C(=O)N[C@@H](Cc2c[nH]cn2)C(=O)N[C@@H](Cc2c[nH]cn2)C(=O)N[C@@H](Cc2c[nH]cn2)C(N)=O)cc1 | 32 |
| CCCCCCCCCCCCCC(=O)N[C@@H](Cc1ccc(O)cc1)C(=O)N[C@@H](Cc1ccc(O)cc1)C(=O)N[C@@H](Cc1ccc(O)cc1)C(=O)Nc1ccc(N2CCOCC2)cc1 | 94 |
| CCCCCCCCCCCOc1ccc(C(=O)N[C@@H](Cc2c[nH]cn2)C(=O)N[C@@H](Cc2ccc(O)cc2)C(=O)N[C@@H](Cc2ccccc2)C(=O)O)cc1 | 75 |
| CCCCCCCCCCC(=O)N[C@@H](Cc1c[nH]cn1)C(=O)N[C@@H](Cc1ccccc1)C(=O)N[C@@H](Cc1ccc(O)cc1)C(=O)NCCCn1ccnc1 | 101 |
| CC[C@H](C)[C@H](NC(=O)c1ccc(-c2ccccc2)cc1)C(=O)N[C@@H](C(=O)N[C@@H](CCC(N)=O)C(=O)O)C(C)C | 77 |
| O=C(CNC(=O)[C@H](Cc1ccc(O)cc1)NC(=O)c1coc(-c2ccccc2)n1)N[C@@H](Cc1c[nH]c2ccccc12)C(=O)O | 59 |
| O=C(CCc1ccccc1)N[C@@H](CO)C(=O)NCC(=O)N[C@@H](CO)C(=O)N1CCOCC1 (Hydrocinnamoyl-Ser-Gly-Ser-Morpholide) | 83 |
| O=C(CNC(=O)[C@H](Cc1cn(C(c2ccccc2)(c2ccccc2)c2ccccc2)cn1)NC(=O)c1coc(-c2ccccc2)n1)N[C@@H](Cc1c[nH]c2ccccc12)C(=O)O | 74 |
